Converted amounts (≈) assume the structure as drawn.
Legend:
[1] = tested on: Mycobacterium tuberculosis; assay: Antibacterial activity against replicating form of Mycobacterium tuberculosis MC2 6220 assessed as growth inhibition after 7 days by high-throughput screening assay; assay type: functional; conditions: MC2 6220, 168 h
Method in brief: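 Attenuated Mtb mc26220 ΔpanCDΔlysA in 7H9 with glycerol, tyloxapol, OADC, casein amino acids, 240 μg/mL L-lysine, 24 μg/mL pantothenate. Mid-log cells diluted to OD580 0.01 in 384-well plates, compound in DMSO, 7 days at 37 °C, 20% O2, 5% CO2. OD580 read; MIC90 = 90% growth inhibition vs DMSO.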

[2] = tested on: Mycobacterium tuberculosis; assay: Antibacterial activity against non-replicating form of Mycobacterium tuberculosis MC2 6220 assessed as growth inhibition after 3 days by high-throughput screening assay; assay type: functional; conditions: MC2 6220, 72 h
Method in brief: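 Log-phase mc26220 washed in PBS/tyloxapol, resuspended in Sauton's-based NR medium (butyrate, 0.5 mM NaNO2, pH 5.0) at OD580 0.1. Compound exposure 3 days at 37 °C, 1% O2, 5% CO2. Then R medium added (5-fold dilution), 7 days outgrowth at 20% O2. OD580 read; MIC90 = 90% inhibition vs DMSO.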

[3] = Cytotoxicity against human HepG2 cells assessed as decrease in ATP signal after 2 days by CellTiter-Glo assay; assay type: cell-based; conditions: read-out: LD50
Method in brief: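 HepG2 in DMEM with 10% FBS, pyruvate, glutamine, HEPES and nonessential amino acids, seeded 3000 cells/well in 384-well plates. Compound for 2 days at 1% final DMSO. ATP read by CellTiter-Glo luminescence. LD50 = 50% drop in ATP signal vs DMSO. SI = LD50/MIC90 against replicating Mtb.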

Structure (SMILES) | MIC90 [1] [µg/mL] | MIC90 [2] [µg/mL] | CC50 at 48 h [3] [µg/mL]
CCCc1cc(=O)oc2c(C(=O)CC)c(N3CCN(c4ccccn4)CC3)c3c(c12)OC(C)(C)C=C3 | > 24 | > 24 | –
CCCc1cc(=O)oc2cc(OC3CCCCC3)c3c(c12)OC(C)(C)C=C3 | > 18 | > 18 | > 18
CCCc1cc(=O)oc2c(C(=O)N3CCOCC3)c(O)c3c(c12)OC(C)(C)C=C3 | > 20 | > 20 | > 20
CCCc1cc(=O)oc2cc(OC(C)=O)c3c(c12)OC(C)(C)C=C3 | > 16 | > 16 | –
CCCc1cc(=O)oc2cc(OC)c3c(c12)OC(C)(C)C=C3 | > 15 | > 15 | –
CCCc1cc(=O)oc2cc(N3CCN(C(=O)Nc4ccc(F)cc4)CC3)c3c(c12)OC(C)(C)C=C3 | > 25 | > 25 | > 25
CCCc1cc(=O)oc2cc(NC(C)=O)c3c(c12)OC(C)(C)C=C3 | > 16 | > 16 | –
CCCc1cc(=O)oc2cc(N3CCSCC3)c3c(c12)OC(C)(C)C=C3 | > 19 | > 19 | –
CCCc1cc(=O)oc2c3c(c4c(c12)OC(C)(C)C=C4)OC(O)C3=O (stereo not given) | > 17 | 17 (≈ 49.7 µM) | –
CCCc1cc(=O)oc2cc(N3CCN(C(=O)Nc4ccc(C(C)C)cc4)CC3)c3c(c12)OC(C)(C)C=C3 | > 26 | > 26 | > 26
CCCc1cc(=O)oc2cc(NC(=O)Nc3cccc4ccccc34)c3c(c12)OC(C)(C)C=C3 | > 23 | > 23 | –
CCCc1cc(=O)oc2cc(OCCc3cccs3)c3c(c12)OC(C)(C)C=C3 | > 20 | > 20 | –
CCCc1cc(=O)oc2cc(OCC(=O)NCCc3ccccc3)c3c(c12)OC(C)(C)C=C3 | > 22 | > 22 | –
CCCc1cc(=O)oc2cc(N3CCN(C(=O)Nc4ccccc4Oc4ccccc4)CC3)c3c(c12)OC(C)(C)C=C3 | > 28 | > 28 | > 28
CCCc1cc(=O)oc2c(C(=O)CC)c(N3CCN(Cc4ccc(F)cc4)CC3)c3c(c12)OC(C)(C)C=C3 | > 26 | 26 (≈ 50.1 µM) | –
CCCc1cc(=O)oc2cc(OCCCO)c3c(c12)OC(C)(C)C=C3 | > 17 | > 17 | –
CCCc1cc(=O)oc2cc(OCC3CC3)c3c(c12)OC(C)(C)C=C3 | > 17 | > 17 | –
CCCc1cc(=O)oc2c(C(=O)CC)c(N3CCN(c4ccncc4)CC3)c3c(c12)OC(C)(C)C=C3 | > 24 | > 24 | –
CCCc1cc(=O)oc2c(C(=O)CC)c(N3CCN(c4ccc(OC)cc4)CC3)c3c(c12)OC(C)(C)C=C3 | > 26 | > 26 | –
CCCc1cc(=O)oc2cc(C#CCOc3ccc(F)cc3)c3c(c12)OC(C)(C)C=C3 | > 21 | > 21 | > 21
CCCc1cc(=O)oc2c1c(OCCN1CCOCC1)cc1oc([N+](=O)[O-])c(CO)c12 | 100 (≈ 231 µM) | 100 (≈ 231 µM) | –
CCCc1cc(=O)oc2cc(NCc3ccccc3)c3c(c12)OC(C)(C)C=C3 | 19 (≈ 50.6 µM) | > 19 | –

Structure (SMILES) | MIC90 [1] [µg/mL] | MIC90 [2] [µg/mL] | CC50 at 48 h [3] [µg/mL]
CCCc1cc(=O)oc2cc(NC(=O)Nc3ccc(F)cc3)c3c(c12)OC(C)(C)C=C3 | > 21 | > 21 | –
CCCc1cc(=O)oc2cc(N3CCN(C(=O)Nc4ccc(C(F)(F)F)cc4)CC3)c3c(c12)OC(C)(C)C=C3 | > 27 | > 27 | > 27
CCCc1cc(=O)oc2c3c(cc(OCCN4CCOCC4)c12)O[C@H]([N+](=O)[O-])[C@H]3C (racemic) | > 21 | > 21 | > 21
CCCc1cc(=O)oc2cc(N3CCN(C(=O)NCc4ccccc4)CC3)c3c(c12)OC(C)(C)C=C3 | > 24 | > 24 | > 24
CCCc1cc(=O)oc2cc(C#Cc3ccc(OC)cc3)c3c(c12)OC(C)(C)C=C3 | > 20 | > 20 | > 20
CCCc1cc(=O)oc2cc(Nc3ccccc3)c3c(c12)OC(C)(C)C=C3 | > 18 | > 18 | –
CCCc1cc(=O)oc2cc(NCc3ccc(F)cc3)c3c(c12)OC(C)(C)C=C3 | > 20 | > 20 | –
CC1(C)C=Cc2c(c3c4c(c(=O)oc3c3cc([N+](=O)[O-])oc23)CCCC4)O1 | < 0.2 | 2 (≈ 5.44 µM) | –
CCCc1cc(=O)oc2cc(OC3CCN(C(=O)NCc4ccccc4)CC3)c3c(c12)OC(C)(C)C=C3 | > 25 | > 25 | > 25
CC1(C)C=Cc2c(c3c(-c4ccccc4)cc(=O)oc3c3cc([N+](=O)[O-])oc23)O1 | 2 (≈ 5.14 µM) | 19 (≈ 48.8 µM) | –
CCCc1cc(=O)oc2cc(C#Cc3ccccn3)c3c(c12)OC(C)(C)C=C3 | > 19 | > 19 | > 19
CCCc1cc(=O)oc2c(C(=O)CC)c(N(C)C)c3c(c12)OC(C)(C)C=C3 | > 18 | > 18 | –
CCCc1cc(=O)oc2c3c(c4cc([N+](=O)[O-])oc4c12)OC(C)CC3=O (stereo not given) | > 50 | 6 (≈ 16.8 µM) | –
CCCCCCCNC(=O)N1CCN(c2cc3oc(=O)cc(CCC)c3c3c2C=CC(C)(C)O3)CC1 | > 25 | > 25 | > 25
CCCc1cc(=O)oc2c3c(c4c(c12)OC(C)(C)C=C4)OC(C)(OC(C)=O)C3=O (stereo not given) | > 20 | > 20 | –
CCCc1cc(=O)oc2c3c(cc(OCCOC(=O)c4cnccn4)c12)O[C@H]([N+](=O)[O-])[C@H]3O (racemic) | < 1 | < 1 | < 1
CCCc1c(F)c(=O)oc2c1c1c(c3oc([N+](=O)[O-])cc32)C=CC(C)(C)O1 | 19 (≈ 50.9 µM) | 19 (≈ 50.9 µM) | –
CCCc1cc(=O)oc2cc(N3CCC(O)CC3)c3c(c12)OC(C)(C)C=C3 | > 18 | > 18 | –
CCCc1cc(=O)oc2c1c1c(c3occc32)C=CC(C)(C)O1 | > 100 | > 100 | –
CCCc1cc(=O)oc2c(C(=O)CC)c(N3CCSCC3)c3c(c12)OC(C)(C)C=C3 | > 21 | > 21 | –
CCCc1cc(=O)oc2cc(N3CCN(C(=O)Nc4ccc(C#N)cc4)CC3)c3c(c12)OC(C)(C)C=C3 | > 25 | > 25 | > 25
CCCc1cc(=O)oc2c(C(=O)CC)c(N3CCOCC3)c3c(c12)OC(C)(C)C=C3 | > 21 | > 21 | –

Structure (SMILES) | MIC90 [1] [µg/mL] | MIC90 [2] [µg/mL] | CC50 at 48 h [3] [µg/mL]
CCCc1cc(=O)oc2cc(OC(C)C)c3c(c12)OC(C)(C)C=C3 | > 16 | > 16 | > 16
CCCc1cc(=O)oc2cc(OCCN3CCOCC3)c3c(c12)OC(C)(C)C=C3 | 20 (≈ 50.1 µM) | > 20 | 20 (≈ 50.1 µM)
CCCc1cc(=O)oc2cc(N3CCN(C(=O)NC4CCCCC4)CC3)c3c(c12)OC(C)(C)C=C3 | > 24 | > 24 | > 24
CCCc1cc(=O)oc2c3c(cc(OCCO)c12)O[C@H]([N+](=O)[O-])[C@H]3O (racemic) | < 1 | < 1 | < 1
Cc1c(Cc2ccccc2)c(=O)oc2c1c1c(c3oc([N+](=O)[O-])cc32)C=CC(C)(C)O1 | 2 (≈ 4.79 µM) | > 21 | –
CCCc1cc(=O)oc2cc(OC(=O)/C=C/c3ccccc3)c3c(c12)OC(C)(C)C=C3 | > 21 | > 21 | –
CCCc1cc(=O)oc2cc(OC(=O)c3ccccc3)c3c(c12)OC(C)(C)C=C3 | > 20 | > 20 | –
CCCc1cc(=O)oc2cc(C#Cc3ccc(F)cc3)c3c(c12)OC(C)(C)C=C3 | > 19 | > 19 | > 19
Cc1cc(=O)oc2cc(-c3ccc([N+](=O)[O-])o3)c3c(c12)OC(C)(C)C=C3 | > 18 | > 18 | > 18
CCCc1cc(=O)oc2cc(OC3CCCC3)c3c(c12)OC(C)(C)C=C3 | > 23 | > 23 | > 23
CCCC1CC(=O)Oc2c1c1c(c3oc([N+](=O)[O-])cc23)C=CC(C)(C)O1 (stereo not given) | > 18 | > 18 | –
CCCc1cc(=O)oc2cc(NCc3cccc(F)c3)c3c(c12)OC(C)(C)C=C3 | > 20 | > 20 | –
CCCc1cc(=O)oc2c3c(c4c(c12)OC(C)(C)C=C4)OC(OC(C)=O)C3=O (stereo not given) | > 100 | 6 (≈ 15.6 µM) | –
CCCc1cc(=O)oc2c1c(-c1ccc(F)cc1)cc1oc([N+](=O)[O-])cc12 | 0.7 (≈ 1.91 µM) | 18 (≈ 49 µM) | –
CCCc1cc(=O)oc2cc(NC(=O)c3cnccn3)c3c(c12)OC(C)(C)C=C3 | > 20 | > 20 | –
CCCc1cc(=O)oc2cc(NC(=O)c3ccccc3)c3c(c12)OC(C)(C)C=C3 | > 19 | > 19 | –
Cc1cc(=O)oc2cc(NC(=O)c3ccc([N+](=O)[O-])o3)c3c(c12)OC(C)(C)C=C3 | > 20 | > 20 | –
CCCc1cc(=O)oc2cc(OCc3ccccc3)c3c(c12)OC(C)(C)C=C3 | > 19 | > 19 | –
CCCc1cc(=O)oc2c1c(O)cc1oc([N+](=O)[O-])cc12 | > 14 | > 14 | –
CCCc1cc(=O)oc2cc(OC3CCN(C(=O)Nc4ccc(F)cc4)CC3)c3c(c12)OC(C)(C)C=C3 | > 24 | > 24 | –
